# Tests used:
# [1] = test system: Human immunodeficiency virus 1; assay: Inhibitory activity against wild type HIV-1 LAI cell line; format: functional, organism-based; conditions: Human immunodeficiency virus 1, LAI
# Procedure, shortened: (§1)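 MT4 human T-lymphoblastoid cells were grown in RPMI 1640 with 10% fetal calf serum and antibiotics at 37 °C and 5% CO2. A compound concentration series was combined with HIV-1 LAI at 200 CCID50/well and 30 000 cells/well. Mock-infected cultures with the same concentrations were run in parallel to measure cytotoxicity. After 5 days, cell viability was read by MTT colorimetry. EC50 is the concentration giving 50% infection versus the drug-free control.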
# [2] = test system: Human immunodeficiency virus 1; assay: Inhibitory activity against HIV-1 double mutants strain 100I and 103N; format: functional, organism-based
# Procedure, shortened: (§2)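 Mutant HIV-1 made by recombining mutant PR-RT sequence into a PR-RT-deleted HXB2 proviral clone. Serial compound concentrations plated, then virus (200 CCID50/well) and MT4 cells (30 000 cells/well; RPMI 1640, 10% FCS) added; 5 days at 37 °C, 5% CO2; viability read by MTT. EC50 = concentration giving 50% infection versus drug-free control; mock-infected cultures run in parallel for toxicity.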
# [3] = test system: Human immunodeficiency virus 1; assay: Inhibitory activity against HIV-1 mutant strain 181C; format: functional, organism-based; procedure, shortened: as §2
# [4] = test system: Human immunodeficiency virus 1; assay: Inhibitory activity against HIV-1 mutant strain 190A; format: functional, organism-based; procedure, shortened: as §2
# [5] = test system: Human immunodeficiency virus 1; assay: Inhibitory activity against HIV-1 double mutants strain 101E and 103N; format: functional, organism-based; procedure, shortened: as §2
# [6] = test system: Human immunodeficiency virus 1; assay: Inhibitory activity against HIV-1 mutant strain 100I; format: functional, organism-based; procedure, shortened: as §2
# [7] = test system: Human immunodeficiency virus 1; assay: Inhibitory activity against HIV-1 mutant strain 188L; format: functional, organism-based; procedure, shortened: as §2
# [8] = test system: Human immunodeficiency virus 1; assay: Inhibitory activity against HIV-1 mutant strain 103N; format: functional, organism-based; procedure, shortened: as §2
# [9] = test system: Human immunodeficiency virus 1; assay: Inhibitory activity against HIV-1 double mutants strain 103N and 181C; format: functional, organism-based; procedure, shortened: as §2
# [10] = test system: Human immunodeficiency virus 1; assay: Selectivity index of cytotoxic activity (CC50) to inhibitory activity (IC50) relative to LAI cell line; format: functional; procedure, shortened: as §1
# [11] = test system: Human immunodeficiency virus 1; assay: Inhibitory activity against HIV-1 mutant strain 138K; format: functional, organism-based; procedure, shortened: as §2
# [12] = test system: Human immunodeficiency virus 1; assay: Inhibitory activity against HIV-1 mutant strain 190S; format: functional, organism-based; procedure, shortened: as §2
# [13] = test system: Human immunodeficiency virus 1; assay: Inhibitory activity against HIV-1 mutant strain 101E; format: functional, organism-based; procedure, shortened: as §2
# [14] = test system: Human immunodeficiency virus 1; assay: Inhibitory activity against HIV-1 mutant strain 179E; format: functional, organism-based; procedure, shortened: as §2
# [15] = test system: Human immunodeficiency virus 1; assay: Inhibitory activity against HIV-1 mutant strain 227C; format: functional, organism-based; procedure, shortened: as §2
# [16] = test system: Human immunodeficiency virus 1; assay: Inhibitory activity against HIV-1 double mutants strain 227L and 106A; format: functional, organism-based; procedure, shortened: as §2
Compound,IC50 [1] [nM],IC50 [2] [nM],IC50 [3] [nM],IC50 [4] [nM],IC50 [5] [nM],IC50 [6] [nM],IC50 [7] [nM],IC50 [8] [nM],IC50 [9] [nM],Selectivity index [10],IC50 [11] [nM],IC50 [12] [nM],IC50 [13] [nM],IC50 [14] [nM],IC50 [15] [nM],IC50 [16] [nM]
CCc1c(C)nc(O)c(N(C)C)c1C(=O)c1cccc(Br)c1,2,70,150,7,70,20,790,20,970,12600,5,3,10,5,260,100
CCc1c(C)nc(O)c(N(C)C)c1C(=O)c1ccc(OC)c(C)c1,70,–,100000,–,–,–,100000,1580,–,200,–,–,–,–,–,–
CCOC(=O)/C=C/C=C/c1cccc(C(=O)c2c(CC)c(C)nc(O)c2N(C)C)c1,5,–,200,–,–,–,630,40,–,398,–,–,–,–,–,–
CCc1c(C)nc(O)c(N(C)C)c1Cc1cccnc1,10,–,1000,–,–,–,3980,390,–,6310,–,–,–,–,–,–
CCc1c(C)nc(O)c(N(C)C)c1Cc1cccc(C)c1,2,–,60,–,–,–,1000,20,–,39900,–,–,–,–,–,–
CCc1c(C)nc(O)c(N(C)C)c1C(=O)c1cccc(C(C)=O)c1,10,–,1000,–,–,–,10000,120,–,3160,–,–,–,–,–,–
CCOC(=O)/C=C/c1cccc(C(=O)c2c(CC)c(C)nc(O)c2N(C)C)c1,3,–,150,–,–,–,150,10,–,3160,–,–,–,–,–,–
CCc1c(C)nc(O)c(N(C)C)c1Cc1ccccc1Br,6,–,130,–,–,–,1990,250,–,15900,–,–,–,–,–,–
CCc1c(C)nc(O)c(N(C)C)c1C(=O)c1cccc(C(C)C#N)c1 (stereo unspecified),3,–,120,–,–,–,250,8,–,31600,–,–,–,–,–,–
CCc1c(C)nc(O)c(N(C)C)c1Cc1cccc(OC)c1,4,–,320,–,–,–,310,100,–,12600,–,–,–,–,–,–
CCc1c(C)nc(O)c(N(C)C)c1C(=O)c1cccc(/C(C)=C(\C)C#N)c1,6,–,120,–,–,–,1580,20,–,1580,–,–,–,–,–,–
CCc1c(C)nc(O)c(N(C)C)c1Cc1cccc(C(F)(F)F)c1,10,–,30,–,–,–,5010,390,–,10000,–,–,–,–,–,–
CCc1c(C)nc(O)c(N(C)C)c1Cc1cc(Cl)cc(Cl)c1,8,310,160,–,200,50,630,20,500,3980,–,–,–,–,700,500
Cc1ccnc2c1NC(=O)c1cccnc1N2C1CC1 [NEVIRAPINE],30,–,10000,–,500,310,100000,–,40,–,50,40,310,190,130,20
CCc1c(C)nc(O)c(N(C)C)c1Cc1cccc(F)c1,2,–,160,–,–,–,1580,60,–,39800,–,–,–,–,–,–
CCc1c(C)nc(O)c(N(C)C)c1C(=O)c1cccc(/C=C/c2cccnc2)c1,3,–,60,–,–,–,150,20,–,3160,–,–,–,–,–,–

Compound,IC50 [1] [nM],IC50 [2] [nM],IC50 [3] [nM],IC50 [4] [nM],IC50 [5] [nM],IC50 [6] [nM],IC50 [7] [nM],IC50 [8] [nM],IC50 [9] [nM],Selectivity index [10],IC50 [11] [nM],IC50 [12] [nM],IC50 [13] [nM],IC50 [14] [nM],IC50 [15] [nM],IC50 [16] [nM]
CCc1c(C)nc(O)c(N(C)C)c1C(=O)c1cccc(CC#N)c1,1,–,120,–,–,–,1000,6,–,31600,–,–,–,–,–,–
CCc1c(C)nc(O)c(N(C)C)c1C(=O)c1cccc(-c2cccnc2)c1,6,–,10000,–,–,–,10000,50,–,126,–,–,–,–,–,–
CCc1c(C)nc(O)c(N(C)C)c1C(=O)c1cccc(C#N)c1,2,30,40,5,20,10,390,6,110,6310,4,2,7,4,220,50
CCc1c(C)nc(O)c(N(C)C)c1Cc1ccccc1C,20,–,1000,–,–,–,7940,1250,–,3980,–,–,–,–,–,–
CCc1c(C)nc(O)c(N(C)C)c1C(=O)c1cccc(CC(C)C#N)c1 (stereo unspecified),8,–,500,–,–,–,1990,50,–,12600,–,–,–,–,–,–
CCc1c(C)nc(O)c(N(C)C)c1C(=O)c1cccc(/C=C/c2cnccn2)c1,20,–,70,–,–,–,200,50,–,3960,–,–,–,–,–,–
CCc1c(C)nc(O)c(N(C)C)c1Cc1cc(F)cc(F)c1,10,–,100,–,–,–,500,30,–,7940,–,–,–,–,–,–
CCc1c(C)nc(O)c(N(C)C)c1C(=O)c1cccc(CO)c1,50,–,3870,–,–,–,18600,360,–,2940,–,–,–,–,–,–
CCc1c(C)nc(O)c(N(C)C)c1C(=O)c1cccs1,10,–,3980,–,–,–,100000,310,–,6310,–,–,–,–,–,–
CCc1c(C)nc(O)c(N(C)C)c1Cc1cccc(Cl)c1,5,–,80,–,–,–,1580,40,–,20000,–,–,–,–,–,–
CCc1c(C)nc(O)c(N(C)C)c1C(=O)c1cccc(CCC#N)c1,3,–,250,–,–,–,1990,10,–,31600,–,–,–,–,–,–
CCc1c(C)nc(O)c(N(C)C)c1C(=O)c1cccc([N+](=O)[O-])c1,2,–,200,–,–,–,3160,20,–,39600,–,–,–,–,–,–
CCc1c(C)nc(O)c(N(C)C)c1C(=O)c1cc(Cl)cc(Cl)c1,2,500,30,10,40,8,310,10,150,5010,10,3,10,10,630,60
CCc1c(C)nc(O)c(N(C)C)c1C(=O)c1cccc(N)c1,10,–,10000,–,–,–,10000,500,–,2510,–,–,–,–,–,–
CCc1c(C)nc(O)c(N(C)C)c1Cc1cccc(Br)c1,4,–,6,–,–,–,2510,100,–,25100,–,–,–,–,–,–

# Source: ChEMBL document CHEMBL1138799, “4-benzyl- and 4-benzoyl-3-dimethylaminopyridin-2(1H)-ones, a new family of potent anti-HIV agents: optimization and in vitro evaluation against clinically important HIV mutant strains” (J Med Chem, 2004)
